By IC50 is commonly meant the concentration needed to halve the response being measured.

Structures are written as SMILES. Calls of active or inactive are those of the source. The calls are words filed in the database; no cut-off is given here.

For one molecule, Activity, Time and IC50 results are on record in ChEMBL document CHEMBL4422614 (Eur J Med Chem, 2019).

Data set [1] is described as follows: Metal chelating activity of the compound assessed as formation of zinc-compound complex at 50 uM after 30 mins by UV-vis spectrophotometric analysis. Summed up:
(§1)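 UV-vis absorption spectra of compound (50 µM) were recorded in HEPES buffer alone and with 50 µM CuSO4, ZnCl2, FeSO4 or FeCl3, and spectral changes were assessed.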

In data set [2] the test system is Mus musculus. The experiment in a line: Cognition enhancement activity in amyloid beta (25 to 35 residues) induced C57BL/6J mouse model of Alzheimer's disease assessed as swimming time in effective region at 30 mg/kg/day, ig administered for 26 consecutive days by Morris water maze test (4.3 +/- 1.3 sec). In kind it is functional. Summed up: (§2)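 Mice were randomized into 7 groups. All except sham got an ICV injection of Aβ25-35 (3 nmol); sham got the same volume of saline ICV. Dosing was intragastric daily for 26 days, with 0.5% CMC-Na as vehicle for sham and model. Body weight, diarrhea and emesis-like behavior were monitored.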

Data set [3] relates to Mus musculus. Description: Neuroprotection in amyloid beta (25 to 35 residues) induced C57BL/6J mouse model of Alzheimer's disease assessed as reduction in ratio of apoptotic neuron in CA3 hippocampus region at 30 mg/kg/day, ig administered for 26 consecutive days by hematoxylin and eosin staining-based light microscopic analysis (reference value: 80.2 +/- 8.6%). In kind it is ADME, organism-based. More on the design: scale not given: the % may be the effect or the level left. Conditions: in vivo, po. Summed up:
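Hippocampal CA1, CA3 and DG neurons were stained with H&E after the Aβ25-35 ICV model and 26-day intragastric dosing. Denatured cell index = denatured cells/total cells, n = 5. Values are mean ± SD, two-way ANOVA versus model.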

Data set [4] has as its target 3',5'-cyclic-AMP phosphodiesterase 4D (Homo sapiens, UniProt Q08499). The experiment in a line: Inhibition of human PDE4D2 (86 to 413 residues) catalytic domain using [3H]-cAMP as substrate after 15 mins by liquid scintillation counting method.
The nature of data set [5]: Cardiotoxicity in C57BL/6 mouse assessed as abnormal changes up to 2000 mg/kg, ig after 14 days by microscopic analysis. The note with it: in vivo, po, 336 h. In kind it is toxicity, organism-based. Summed up: (§3)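 Mice given a single intragastric dose of test compound at various dosages, then observed for 14 days for death and abnormal behaviour. On day 14, animals were sacrificed and heart, liver, lungs and kidneys examined.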

Data set [6] is described as follows: Acute Toxicity in C57BL/6 mouse assessed as mouse mortality up to 2000 mg/kg, ig measured over 14 days. The format is organism-based. The note with it: in vivo, po, 336 h. Summed up:
as §3

Data set [7] can be described thus: Metal chelating activity of the compound assessed as formation of ferric-compound complex at 50 uM after 30 mins by UV-vis spectrophotometric analysis. Summed up: as §1
Data set [8] can be described thus: Hepatotoxicity in C57BL/6 mouse assessed as tissue damage up to 2000 mg/kg, ig after 14 days by microscopic analysis. Conditions: in vivo, po, 336 h. The format is toxicity, organism-based. Summed up:
as §3

Data set [9] in a line: Nephrotoxicity in C57BL/6 mouse assessed as abnormal changes up to 2000 mg/kg, ig after 14 days by microscopic analysis. The format is toxicity, organism-based. The note with it: in vivo, po, 336 h. Summed up:
as §3

The nature of data set [10]: Toxicity in amyloid beta (25 to 35 residues) induced C57BL/6J mouse model of Alzheimer's disease assessed as emesis at 30 mg/kg/day, ig administered for 26 consecutive days. In kind it is organism-based. Conditions: in vivo, po. Summed up:
as §2

Data set [11] can be described thus: Toxicity in amyloid beta (25 to 35 residues) induced C57BL/6J mouse model of Alzheimer's disease assessed as loss of body weight at 30 mg/kg/day, ig administered for 26 consecutive days. In kind it is organism-based. The note with it: in vivo, po. The method in brief: as §2

Sequence of 3',5'-cyclic-AMP phosphodiesterase 4D (Q08499 whole entry, the tested form may be a part): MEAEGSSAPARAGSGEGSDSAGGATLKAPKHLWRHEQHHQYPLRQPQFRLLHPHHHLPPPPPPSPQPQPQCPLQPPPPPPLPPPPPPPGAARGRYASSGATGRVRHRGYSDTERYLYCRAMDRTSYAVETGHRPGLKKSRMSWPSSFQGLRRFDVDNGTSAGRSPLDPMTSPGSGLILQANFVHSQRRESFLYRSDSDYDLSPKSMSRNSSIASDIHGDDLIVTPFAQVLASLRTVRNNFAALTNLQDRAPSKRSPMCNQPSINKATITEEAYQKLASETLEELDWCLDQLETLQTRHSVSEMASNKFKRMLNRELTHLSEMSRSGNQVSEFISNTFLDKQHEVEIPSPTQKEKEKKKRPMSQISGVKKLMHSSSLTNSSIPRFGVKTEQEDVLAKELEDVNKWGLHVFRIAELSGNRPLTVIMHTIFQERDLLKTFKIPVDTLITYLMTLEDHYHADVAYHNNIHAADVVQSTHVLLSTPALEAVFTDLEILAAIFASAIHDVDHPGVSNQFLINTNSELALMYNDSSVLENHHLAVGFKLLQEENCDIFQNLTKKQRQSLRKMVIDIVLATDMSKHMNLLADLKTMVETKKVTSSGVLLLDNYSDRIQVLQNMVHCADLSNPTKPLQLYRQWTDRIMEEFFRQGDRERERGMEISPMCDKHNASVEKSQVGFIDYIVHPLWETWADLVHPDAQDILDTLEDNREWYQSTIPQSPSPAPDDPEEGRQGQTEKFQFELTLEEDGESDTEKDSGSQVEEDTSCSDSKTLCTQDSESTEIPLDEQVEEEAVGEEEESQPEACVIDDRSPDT

In the case of `COc1ccc(C(=O)Nc2ccc(O)c3ncccc23)cc1OC1CCCC1.Cl`, the outcome in data set [1] and in data set [7] was Active. Moreover, in [2], the Time stood at 6.1 s. Further, the Activity is on record as 37.1% in [3]; “Non-Toxic” in data set [5]; “Non-Toxic” in data set [6]; “Non-Toxic” in [8]; “Non-Toxic” in data set [9]; “Non-Toxic” in [10]. For the same molecule, in data set [11], the Activity entry is listed as “Non-Toxic”. Further, in data set [4], the IC50 stood at 492 nM.
